Test results taken from ChEMBL document CHEMBL1145444, “Mechanism-based thrombin inhibitors: design, synthesis, and molecular docking of a new selective 2-oxo-2H-1-benzopyran derivative” (J Med Chem, 2007).

How the values were obtained:
[1] = biological target: Prothrombin (Homo sapiens) (UniProt P00734); experiment: Inhibition of thrombin assessed as residual activity at 100 uM after 10 min
Procedure, shortened: (§1)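 Isolated, purified thrombin was incubated with inhibitor for 10 min, then its proteolytic activity was measured. Screening used 100 µM inhibitor, with lower concentrations for potent compounds. Values are reported as percentage of residual enzyme activity.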

Homo sapiens [2] = species on record: Homo sapiens; experiment: Selectivity for thrombin over alpha chymotrypsin
Procedure, shortened: (§2)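 Inactivation rate constant (k_i) and K_I were determined by one of two methods depending on the protease. In the progress-curve method, inhibitor competes with a chromogenic substrate. In the preincubation method, enzyme and inhibitor are incubated first and remaining activity is sampled at regular time intervals. k_i/K_I serves as the potency index, and selectivity is taken as the ratio of k_i/K_I between proteases.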

[3] = biological target: Prothrombin (Homo sapiens) (UniProt P00734); experiment: Ratio of kcat for thrombin to Ki for thrombin
Procedure, shortened: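 Partition ratio is the ratio of product released per inactivation event, calculated as k_cat/k_i, on thrombin.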

[4] = biological target: Prothrombin (Homo sapiens) (UniProt P00734); experiment: Inhibition of thrombin assessed as residual activity at 2 uM after 10 min; procedure, shortened: as §1
[5] = biological target: Prothrombin (Homo sapiens) (UniProt P00734); experiment: Ratio of Ki for thrombin to K(inactivation) for thrombin; procedure, shortened: as §2
Homo sapiens [6] = species on record: Homo sapiens; experiment: Ratio of Ki for alpha chymotrypsin to K(inactivation) for alpha chymotrypsin; procedure, shortened: as §2
[7] = biological target: Prothrombin (Homo sapiens) (UniProt P00734); experiment: Inhibition of thrombin assessed as residual activity at 10 uM after 10 min; procedure, shortened: as §1

Compound: O=C(Nc1cc(Cl)ccc1Cl)c1cc2cc(CCl)ccc2oc1=O
- Activity [1]: 91%

Compound: O=C(OCc1cc(Cl)ccc1O)c1cc2cc(CCl)ccc2oc1=O
- Activity [1]: 101%

Compound: O=C(Nc1cc(Cl)ccc1O)c1cc2cc(CCl)ccc2oc1=O
- Activity [1]: 110%

Compound: O=C(Oc1cccc(Cl)c1)c1cc2cc(CCl)ccc2oc1=O
- Ratio (Homo sapiens [2]): 0.01
- partition ratio kcat/ki [3]: 2.8

Compound: O=C(Oc1cccc(Cl)c1)c1cc2cc(Oc3ccccc3)ccc2oc1=O
- Activity [1]: 90%

Compound: O=C(Oc1cc(Cl)ccc1Cl)c1cc2cc(CCl)ccc2oc1=O
- Ratio (Homo sapiens [2]): 0.13
- partition ratio kcat/ki [3]: 1.8

Compound: O=C(Oc1cc(Cl)ccc1Cl)c1cc2cc(Oc3ccccc3)ccc2oc1=O
- Activity [1]: 94%

Compound: CCOC(=O)COc1ccc(Cl)cc1COC(=O)c1cc2cc(CCl)ccc2oc1=O
- Activity [1]: 95%

Compound: O=C(OCc1cc(Cl)ccc1Cl)c1cc2cc(CCl)ccc2oc1=O
- Activity [1]: 103%

Compound: Nc1ccc(Cl)cc1OC(=O)c1cc2cc(CCl)ccc2oc1=O
- Activity [1]: 60%

Compound: CCNC(=O)COc1ccc(Cl)cc1OC(=O)c1cc2cc(CCl)ccc2oc1=O
- Activity [4]: 11%
- Ratio [5]: 3460 M⁻¹ s⁻¹
- Ratio (Homo sapiens [6]): 755 M⁻¹ s⁻¹
- Ratio (Homo sapiens [2]): 5
- Activity [7]: 3%
- partition ratio kcat/ki [3]: 13.5
